The nature of data set [1]: Cytotoxicity against CHOK1 cells at 100 uM after 72 hrs by CellTiter-Glo luminescence assay. Type of data set: cell-based, Cricetulus griseus. The note with it: chinese hamster, CHO-K1 cells; read-out: INH. The essentials:
(§1)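 1250 cells per well in serum-free medium (F12 for CHO-K1 and A549, DMEM for M14). Compounds given as 10-point 1:3 serial dilutions from a 300 µM stock, plus a gefitinib control. Incubated 72 h at 37 °C, 5% CO2. CellTiter-Glo added for 15 min at room temperature, then luminescence read. Viability normalized to media-only wells (0%) and 1% DMSO wells (100%). Run in triplicate.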
On the technique in general: In ATP-based viability assays light output follows the ATP content of the culture.

The subject of data set [2] is M14. The experiment in a line: Cytotoxicity against human M14 cells assessed as cell viability after 24 hrs using GF-AFC as substrate by ApoTox-Glo triplex assay. Type of data set: functional, cell-based. The essentials:
(§2)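 M14 cells, 1250 per well, in serum-free DMEM, settled 4 h, then given 1:3 serial dilutions. Ionomycin, terfenadine and panobinostat were the controls. Incubated 4, 24, 48 or 72 h at 37 °C. A reagent containing 400 µM GF-AFC (live-cell protease, ex 400/em 505 nm) and 400 µM bis-AAF-R110 (dead-cell protease, ex 485/em 520 nm) was applied for 30 min at 37 °C. Caspase-Glo 3/7 (DEVD) luminescence was then read after 30 min at room temperature.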

Data set [3] has as its system M14. The experiment in a line: Induction of apoptosis human M14 cells assessed as caspase activity after 24 to 48 hrs using DEVD peptide as substrate by ApoTox-Glo triplex assay. Type of data set: functional, cell-based. The essentials:
as §2

In data set [4] the test system is M14. In words: Cytotoxicity against human M14 cells assessed as cell viability at 100 uM after 4 hrs using bis-AAF-R110 as substrate by ApoTox-Glo triplex assay. Type of data set: functional, cell-based. The essentials:
as §2

Data set [5] deals with M14. The experiment in a line: Induction of apoptosis human M14 cells assessed as caspase activity at 100 uM after 4 hrs using DEVD peptide as substrate by ApoTox-Glo triplex assay. Type of data set: functional, cell-based. The essentials:
as §2

Data set [6] relates to M14. In words: Cytotoxicity against human M14 cells assessed as cell viability at 100 uM after 4 hrs using GF-AFC as substrate by ApoTox-Glo triplex assay. Type of data set: functional, cell-based. The essentials: as §2
The test system of data set [7] is M14. The experiment in a line: Induction of apoptosis human M14 cells assessed as caspase activity after 4 to 24 hrs using DEVD peptide as substrate by ApoTox-Glo triplex assay. Type of data set: functional, cell-based. The essentials:
as §2

Data set [8] deals with M14. In words: Cytotoxicity against human M14 cells assessed as cell viability after 4 hrs using bis-AAF-R110 as substrate by ApoTox-Glo triplex assay. Type of data set: functional, cell-based. The essentials: as §2
Data set [9] relates to M14. In words: Cytotoxicity against human M14 cells assessed as cell viability after 4 hrs using GF-AFC as substrate by ApoTox-Glo triplex assay. Type of data set: functional, cell-based. The essentials: (§3)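 M14 #5 cells, 1250 per well in serum-free DMEM, pre-incubated 4 h at 37 °C, 5% CO2. Compounds added as 1:3 serial dilutions; incubated 4, 24, 48 and 72 h. Per time point, a reagent containing 400 µM GF-AFC (live-cell protease) and 400 µM bis-AAF-R110 (dead-cell protease) was added for 30 min at 37 °C, then fluorescence was read. Caspase-Glo 3/7 was added next, 30 min at room temperature, then luminescence.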

Data set [10] concerns M14. In words: Cytotoxicity against human M14 cells at 100 uM after 72 hrs by CellTiter-Glo luminescence assay. Type of data set: functional. The conditions noted are these: M14, 72 h. The essentials:
as §1

The test system of data set [11] is A549. The experiment in a line: Cytotoxicity against human A549 cells at 100 uM after 72 hrs by CellTiter-Glo luminescence assay. The conditions noted are these: A549, 72 h. Type of data set: functional. The essentials: as §1
The test system of data set [12] is M14. In words: Induction of apoptosis human M14 cells assessed as caspase activity at 100 uM after 4 to 72 hrs using DEVD peptide as substrate by ApoTox-Glo triplex assay. Type of data set: functional, cell-based. The essentials: as §3
For data set [13], the system named is M14. In words: Cytotoxicity against human M14 cells expressing […] mutant. Type of data set: functional, cell-based.
Data set [14] in a line: Cytotoxicity against human M262 cells expressing B-raf V600E mutant. Type of data set: functional, cell-based.
Data set [15] is described as follows: Cytotoxicity against human M238 cells expressing B-raf V600E mutant. Type of data set: functional, cell-based.
Data set [16] is described as follows: Cytotoxicity against human M249 cells expressing B-raf V600E mutant. Type of data set: functional, cell-based.
The nature of data set [17]: Cytotoxicity against human M229 cells expressing B-raf V600E mutant. Type of data set: functional, cell-based.
Data set [18] relates to SK-MEL-28. The experiment in a line: Cytotoxicity against human SK-MEL-28 cells expressing B-raf V600E mutant. Type of data set: functional, cell-based.
A short description of data set [19]: Cytotoxicity against human M263 cells expressing B-raf V600E mutant. Type of data set: functional, cell-based.
The nature of data set [20]: Cytotoxicity against human M321 cells expressing B-raf V600E mutant. Type of data set: functional, cell-based.

Activity calls are given as the source filed them. No cut-off for these calls is given here.

By inhibition is commonly meant the share of the control response that was lost under treatment. As usually defined, the IC50 is the point on the concentration scale where inhibition reaches its midpoint. The low end stands for inhibition by little substance, the high end for a need for much substance.

For `CCC[C@@H]1CNC(=O)C(=O)N1C[C@@H]1CCCN1C[C@H](Cc1ccc(O)cc1)N1C[C@@H](Cc2ccc(O)cc2)N(CC(CC)c2ccccc2)C(=O)C1=O` (stereo not given in full), in [1], the cytotoxicity at 72 h, 100 µM was 0%.
Consider `Cc1[nH]c2ccccc2c1CCNCc1ccc(/C=C/C(=O)NO)cc1`, for which the Activity entry in data set [2] was “Dose-dependent effect”. The outcome in [3] was Active. Moreover, the result in [4], in data set [5] and in data set [6] was inactive.
`CC(C)(C)c1ccc(C(O)CCCN2CCC(C(O)(c3ccccc3)c3ccccc3)CC2)cc1` (stereo not given): the result in data set [7], in data set [8] and in [9] was Active.
On to `CCC[C@@H]1CNC(=O)C(=O)N1C[C@@H]1CCCN1C[C@@H](Cc1ccc(O)cc1)N1C[C@H](Cc2ccc(O)cc2)N(CC2CCCC2)C(=O)C1=O`, for which the results for the inhibition at 100 µM in data set [10] and in data set [11] were 23% and 16%, respectively. The cytotoxicity at 72 h, 100 µM in data set [1] is 19%.
Take `C[C@H](CCC(=O)O)C[C@H](C)C[C@H](C)C(=O)/C=C(\O)[C@H](C)C[C@H](C)C/C=C/[C@@H](C)[C@@H](O)[C@@H](C)[C@@H](O)C[C@@H]1CC[C@@](C)([C@H]2CC[C@@](C)([C@@H](C)O)O2)O1`: in data set [12], the result was inactive. For the same compound, the Activity entry in data set [9] is “Dose-dependent effect”.
On to `CCCS(=O)(=O)Nc1ccc(F)c(C(=O)c2c[nH]c3ncc(-c4ccc(Cl)cc4)cc23)c1F` [VEMURAFENIB], for which the IC50 in data set [13] came to 150 nM; in [14] it was 100 nM; in [15] it was 100 nM; in [16], 100 nM; in [17] it was 100 nM; in data set [18], 100 nM. Further, the IC50 in [19] and in [20] was 100 nM in each case.
As for `CCC[C@@H]1CNC(=O)C(=O)N1C[C@@H]1CCCN1C[C@@H](Cc1ccc(O)cc1)N1C[C@@H](Cc2ccc(O)cc2)N(CC2CCCC2)C(=O)C1=O`, the inhibition at 100 µM is 25% in data set [10] and 14% in data set [11]. Also, the cytotoxicity at 72 h, 100 µM in [1] was 11%.

Source of the values: ChEMBL document CHEMBL3232843, “Novel pyrrolidine diketopiperazines selectively inhibit melanoma cells via induction of late-onset apoptosis” (J Med Chem, 2014).
